Source: ChEMBL document CHEMBL5316375, “Discovery of Novel, Selective Prostaglandin EP4 Receptor Antagonists with Efficacy in Cancer Models” (ACS Med Chem Lett, 2023)
Values belong to the compound of their own block, whether it stands above or below them.

Experiments:
[1] = molecular target: T1, Prostaglandin E2 receptor EP3 subtype (Homo sapiens, UniProt P43115); experiment: Antagonist activity at EP3 receptor (unknown origin)
T1 sequence (P43115 whole entry): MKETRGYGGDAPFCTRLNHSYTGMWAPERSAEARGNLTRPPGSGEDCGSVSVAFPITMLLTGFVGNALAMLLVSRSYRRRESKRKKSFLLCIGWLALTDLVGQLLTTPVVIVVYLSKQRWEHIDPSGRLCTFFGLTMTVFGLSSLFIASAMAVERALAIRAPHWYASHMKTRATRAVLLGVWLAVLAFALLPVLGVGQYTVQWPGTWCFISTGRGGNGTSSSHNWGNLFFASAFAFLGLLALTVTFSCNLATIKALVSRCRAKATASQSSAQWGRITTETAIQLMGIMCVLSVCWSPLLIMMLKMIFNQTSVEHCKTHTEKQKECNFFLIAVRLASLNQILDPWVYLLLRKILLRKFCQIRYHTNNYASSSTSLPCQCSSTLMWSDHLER

[2] = Oral bioavailability in Sprague-Dawley rat at 10 mg/kg; format: ADME, organism-based; conditions: in vivo
[3] = Plasma protein binding in mouse at 1 uM incubated for 6 hrs by LC-MS/MS analysis; format: ADME, cell-free
[4] = Cmax in Sprague-Dawley rat at 1 mg/kg, iv; format: ADME, organism-based; design: dose 1 mg/kg, route iv; conditions: in vivo
[5] = Plasma protein binding in rat at 1 uM incubated for 6 hrs by LC-MS/MS analysis; format: ADME, cell-free
[6] = Plasma protein binding in mouse assessed as parent compound remaining at 1 uM incubated for 6 hrs by LC-MS/MS analysis; format: ADME, cell-free
[7] = Plasma protein binding in human assessed as parent compound remaining at 1 uM incubated for 6 hrs by LC-MS/MS analysis; format: ADME, cell-free
[8] = Toxicity in BALB/c mouse allografted with CT26 cells assessed as body weight loss at 75 to 150 mg/kg, po qd administered for 11 days and measured every 2 to 3 days; format: organism-based; conditions: in vivo, 264 h, dose 75-150 mg/kg, time 11 day
Method in brief: (§1)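 CT-26 tumors in BALB/c mice grown to 100–200 mm3, then animals randomized (n = 6/group). Dosing was oral, once daily for 11 days, in vehicle 0.5% carboxymethylcellulose sodium in PBS. Groups: vehicle, 75 or 150 mg/kg, or E7046 150 mg/kg. Tumor volume, TGI versus vehicle, body weight and day-11 tumor weight were recorded, with Dunnett's test versus vehicle.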

[9] = AUC (0 to infinity) in Sprague-Dawley rat at 1 mg/kg, iv; format: ADME, organism-based; design: dose 1 mg/kg, route iv; conditions: in vivo
[10] = Microsomal stability in mouse liver microsomes assessed as half life at 1 uM measured for 60 mins by LC-MS/MS analysis; format: ADME, Microsome
[11] = AUC (0 to infinity) in Sprague-Dawley rat at 10 mg/kg, po; format: ADME, organism-based; design: dose 10 mg/kg, route po; conditions: in vivo
[12] = molecular target: Voltage-gated inwardly rectifying potassium channel KCNH2 (Homo sapiens, UniProt Q12809); experiment: Inhibition of hERG; format: toxicity
[13] = AUC (0 to t) in Sprague-Dawley rat at 10 mg/kg, po; format: ADME, organism-based; design: dose 10 mg/kg, route po; conditions: in vivo
[14] = Toxicity in BALB/c mouse allografted with CT26 cells assessed as reduction in body weight at 75 to 150 mg/kg, po administered daily for 21 days and measured every 2 to 3 days in presence of 300 mg/kg capecitabine; format: organism-based; conditions: in vivo, 504 h, dose 75-150 mg/kg, time 21 day
Method in brief: (§2)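 CT-26 tumors in BALB/c mice (n = 6/group) dosed orally once daily from day 8 after implantation until day 21, in vehicle 0.5% carboxymethylcellulose sodium. Groups: vehicle, capecitabine 300 mg/kg alone, or capecitabine 300 mg/kg plus EP4 antagonist at 75 or 150 mg/kg. Tumor volume, TGI versus vehicle, body weight and tumor weight were recorded, with Dunnett's test.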

[15] = molecular target: T2, Prostaglandin E2 receptor EP1 subtype (Homo sapiens, UniProt P34995); experiment: Displacement of [3H]-PGE2 from EP1 receptor membrane (unknown origin) measured after 2 hrs by Microscint-O scintillation counting analysis; format: cell membranes
T2 sequence (P34995 whole entry): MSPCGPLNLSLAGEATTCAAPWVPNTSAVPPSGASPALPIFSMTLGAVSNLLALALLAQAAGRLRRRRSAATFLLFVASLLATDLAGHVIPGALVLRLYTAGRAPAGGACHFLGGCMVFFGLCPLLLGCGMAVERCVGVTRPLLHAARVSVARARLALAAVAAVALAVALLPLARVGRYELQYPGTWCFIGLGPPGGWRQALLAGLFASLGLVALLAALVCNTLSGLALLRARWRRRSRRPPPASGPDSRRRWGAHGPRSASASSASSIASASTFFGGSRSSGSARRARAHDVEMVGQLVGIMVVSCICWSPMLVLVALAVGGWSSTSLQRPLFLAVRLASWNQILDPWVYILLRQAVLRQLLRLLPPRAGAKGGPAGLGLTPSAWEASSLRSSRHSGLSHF

[16] = Clearance in Sprague-Dawley rat at 1 mg/kg, iv; format: ADME, organism-based; conditions: in vivo
[17] = AUC (0 to t) in Sprague-Dawley rat at 1 mg/kg, iv; format: ADME, organism-based; design: dose 1 mg/kg, route iv; conditions: in vivo
[18] = Cmax in Sprague-Dawley rat at 10 mg/kg, po; format: ADME, organism-based; design: dose 10 mg/kg, route po; conditions: in vivo
[19] = Volume of distribution at steady state in Sprague-Dawley rat at 1 mg/kg, iv; format: ADME, organism-based; conditions: in vivo, read-out: Vdss
[20] = Tmax at Sprague-Dawley rat at 10 mg/kg, po; format: ADME, organism-based; conditions: in vivo
[21] = Plasma protein binding in human at 1 uM incubated for 6 hrs by LC-MS/MS analysis; format: ADME, cell-free
[22] = Microsomal stability in human liver microsomes assessed as half life at 1 uM measured for 60 mins by LC-MS/MS analysis; format: ADME, Microsome
[23] = molecular target: T3, Prostaglandin E2 receptor EP2 subtype (Homo sapiens, UniProt P43116); experiment: Displacement of [3H]-PGE2 from EP2 receptor membrane (unknown origin) measured after 2 hrs by Microscint-O scintillation counting analysis; format: cell membranes
[24] = Half life in Sprague-Dawley rat at 10 mg/kg, po; format: ADME, organism-based; conditions: in vivo
[25] = molecular target: T1, Prostaglandin E2 receptor EP3 subtype; experiment: Displacement of [3H]-PGE2 from EP3 receptor membrane (unknown origin) measured after 2 hrs by Microscint-O scintillation counting analysis; format: cell membranes
[26] = Plasma protein binding in rat assessed as parent compound remaining at 1 uM incubated for 6 hrs by LC-MS/MS analysis; format: ADME, cell-free
[27] = molecular target: T2, Prostaglandin E2 receptor EP1 subtype; experiment: Antagonist activity at EP1 receptor (unknown origin)
[28] = Microsomal stability in rat liver microsomes assessed as half life at 1 uM measured for 60 mins by LC-MS/MS analysis; format: ADME, Microsome
[29] = molecular target: T3, Prostaglandin E2 receptor EP2 subtype; experiment: Antagonist activity at EP2 receptor (unknown origin)
[30] = Half life in Sprague-Dawley rat at 1 mg/kg, iv; format: ADME, organism-based; conditions: in vivo
[31] = molecular target: Prostaglandin E2 receptor EP4 subtype (Homo sapiens, UniProt P35408); experiment: Antagonist activity at human EP4 receptor overexpressed in HEK293 cells assessed as inhibition of PGE2-induced cAMP formation preincubated for 15 mins followed by PGE addition and measured after 30 mins by Eu-cAMP tracer based assay; format: functional, cell-based
CT26 [32] = experiment: Antitumor activity against mouse CT26 cells allografted in BALB/c mouse assessed as tumor growth inhibition at 300 mg/kg, po qd administered for 21 days starting from day 8 post tumor implantation measured once for every 2 or 3 days relative to control; format: functional; conditions: CT26, 504 h, time 21 day, read-out: TGI; method in brief: as §2
CT26 [33] = experiment: Antitumor activity against mouse CT26 cells allografted in BALB/c mouse assessed as mean tumor volume at 300 mg/kg, po qd administered for 21 days starting from day 8 post tumor implantation measured once for every 2 or 3 days (reference value: 2036.95 +/- 333.12 mm3); format: functional; conditions: time 21 day; method in brief: as §2
[34] = Toxicity in BALB/c mouse allografted with CT26 cells assessed as effect on body weight at 300 mg/kg, po administered daily for 21 days and measured every 2 to 3 days; format: organism-based; conditions: in vivo, 504 h, time 21 day; method in brief: as §2
CT26 [35] = experiment: Antitumor activity against mouse CT26 cells allografted in BALB/c mouse assessed as mean tumor volume at 150 mg/kg, po qd administered every day for 11 days measured for every 2 or 3 days (reference value: 2145.58 +/- 152.9 mm3); format: functional; conditions: time 11 day; method in brief: as §1
CT26 [36] = experiment: Antitumor activity against mouse CT26 cells allografted in BALB/c mouse assessed as tumor growth inhibition at 150 mg/kg, po qd administered every day for 11 days measured for every 2 or 3 days relative to control; format: functional; conditions: CT26, 264 h, time 11 day, read-out: TGI; method in brief: as §1

T3 sequence (P43116 whole entry): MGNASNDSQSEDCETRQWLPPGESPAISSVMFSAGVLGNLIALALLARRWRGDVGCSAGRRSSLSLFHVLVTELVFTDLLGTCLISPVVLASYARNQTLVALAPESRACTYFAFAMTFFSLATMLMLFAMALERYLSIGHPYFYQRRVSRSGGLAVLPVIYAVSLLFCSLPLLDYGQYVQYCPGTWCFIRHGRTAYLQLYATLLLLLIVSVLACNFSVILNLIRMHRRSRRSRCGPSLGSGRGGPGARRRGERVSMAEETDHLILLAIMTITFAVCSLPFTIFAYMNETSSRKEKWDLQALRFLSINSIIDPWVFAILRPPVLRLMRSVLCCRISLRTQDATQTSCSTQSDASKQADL
Voltage-gated inwardly rectifying potassium channel KCNH2, sequence (Q12809 whole entry): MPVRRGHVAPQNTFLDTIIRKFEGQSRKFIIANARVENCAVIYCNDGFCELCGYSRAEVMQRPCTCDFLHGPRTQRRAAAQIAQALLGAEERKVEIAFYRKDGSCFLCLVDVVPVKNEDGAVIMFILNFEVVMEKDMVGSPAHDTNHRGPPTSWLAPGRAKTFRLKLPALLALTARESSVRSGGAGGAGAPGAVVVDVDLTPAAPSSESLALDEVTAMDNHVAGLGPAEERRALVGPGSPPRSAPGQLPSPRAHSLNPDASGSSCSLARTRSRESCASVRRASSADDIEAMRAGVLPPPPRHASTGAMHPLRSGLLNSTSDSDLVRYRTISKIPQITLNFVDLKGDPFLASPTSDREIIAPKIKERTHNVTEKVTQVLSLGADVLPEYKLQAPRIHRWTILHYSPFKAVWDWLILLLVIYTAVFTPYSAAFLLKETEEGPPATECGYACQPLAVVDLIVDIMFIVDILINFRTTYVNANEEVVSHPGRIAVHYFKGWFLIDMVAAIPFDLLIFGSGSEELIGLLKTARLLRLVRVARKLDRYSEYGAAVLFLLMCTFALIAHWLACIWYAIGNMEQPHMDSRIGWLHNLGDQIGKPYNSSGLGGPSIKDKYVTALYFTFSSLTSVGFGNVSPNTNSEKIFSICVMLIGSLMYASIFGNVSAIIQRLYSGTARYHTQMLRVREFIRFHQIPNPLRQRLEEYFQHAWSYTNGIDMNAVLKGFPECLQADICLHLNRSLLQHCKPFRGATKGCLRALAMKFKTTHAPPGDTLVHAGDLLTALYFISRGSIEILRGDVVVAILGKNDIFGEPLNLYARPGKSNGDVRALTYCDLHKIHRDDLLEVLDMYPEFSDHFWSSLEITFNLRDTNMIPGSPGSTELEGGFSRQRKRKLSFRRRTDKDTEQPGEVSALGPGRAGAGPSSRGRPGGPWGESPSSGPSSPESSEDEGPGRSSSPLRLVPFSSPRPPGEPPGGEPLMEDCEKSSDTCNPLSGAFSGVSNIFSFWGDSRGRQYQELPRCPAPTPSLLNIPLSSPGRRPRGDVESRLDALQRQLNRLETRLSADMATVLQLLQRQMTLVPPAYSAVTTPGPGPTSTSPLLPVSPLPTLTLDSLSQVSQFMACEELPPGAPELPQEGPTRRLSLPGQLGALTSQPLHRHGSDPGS
Prostaglandin E2 receptor EP4 subtype, sequence (P35408 whole entry): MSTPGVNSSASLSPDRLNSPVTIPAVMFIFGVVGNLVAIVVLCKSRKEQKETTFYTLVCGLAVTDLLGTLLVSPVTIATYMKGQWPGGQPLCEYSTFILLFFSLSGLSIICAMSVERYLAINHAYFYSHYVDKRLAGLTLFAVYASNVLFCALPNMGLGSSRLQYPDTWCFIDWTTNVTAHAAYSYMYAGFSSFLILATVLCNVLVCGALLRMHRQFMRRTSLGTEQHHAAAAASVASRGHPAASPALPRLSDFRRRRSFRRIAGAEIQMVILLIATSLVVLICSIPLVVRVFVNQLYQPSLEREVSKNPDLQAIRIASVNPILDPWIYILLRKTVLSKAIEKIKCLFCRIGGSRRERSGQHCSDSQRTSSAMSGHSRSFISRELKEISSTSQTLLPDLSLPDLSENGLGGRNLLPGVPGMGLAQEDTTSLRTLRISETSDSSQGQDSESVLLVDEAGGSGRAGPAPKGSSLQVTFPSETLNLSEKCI

Compound: C[C@H](NC(=O)c1c(Nc2cccc(C(F)(F)F)c2)c2ccccc2n1C)c1ccc(C(=O)O)cc1
bioavailability [2]: 76.1%
PPB [3]: 99.66%
Cmax [4]: 4630 ng/mL
PPB [5]: 99.73%
residual activity [6]: 70.47%
residual activity [7]: 83.02%
Activity [8]: Non-Toxic
AUC(0-inf) [9]: 3420 ng·h/mL
half-life at 1 µM [10]: 1.64 h
AUC(0-inf) [11]: 25700 ng·h/mL
IC50 [12]: > 40 µM
AUC(0-t) [13]: 25700 ng·h/mL
Activity [14]: Non-Toxic
Ki [15]: > 9.6 µM
clearance [16]: 4.95 mL/min/kg
AUC(0-t) [17]: 3380 ng·h/mL
Cmax [18]: 8240 ng/mL
IC50 [1]: > 10 µM
Vd [19]: 0.41 L/kg
Tmax [20]: 0.5 h
PPB [21]: 99.68%
half-life at 1 µM [22]: 0.404 h
Ki [23]: > 8.8 µM
half-life [24]: 2.7 h
Ki [25]: > 6.4 µM
residual activity [26]: 88.79%
IC50 [27]: > 10 µM
half-life at 1 µM [28]: 4.33 h
IC50 [29]: > 10 µM
half-life [30]: 1.4 h

Compound: C[C@H](NC(=O)c1c(Nc2cccc(C(F)(F)F)c2)c2ccccc2n1C)c1ccc(C(N)=O)cc1
IC50 [31]: > 10 µM

Compound: CCCCCOC(=O)Nc1nc(=O)n([C@@H]2O[C@H](C)[C@@H](O)[C@H]2O)cc1F [CAPECITABINE]
inhibition in vivo at 300 mg/kg (CT26 [32]): 67.9%
Activity (CT26 [33]): 707.13 mm3
Activity [34]: Non-Toxic

Compound: C[C@H](NC(=O)c1c(C(F)F)nn(C)c1Oc1cccc(C(F)(F)F)c1)c1ccc(C(=O)O)cc1 [PALUPIPRANT]
Activity (CT26 [35]): 1619.76 mm3
inhibition in vivo at 150 mg/kg (CT26 [36]): 25.9%

Other lines, results leading:

IC50 [1]: 0.033 µM
Compound: COc1ccc(Br)cc1S(=O)(=O)NC(=O)/C=C/c1ccccc1Cc1ccc2ccccc2c1

Ki [15]: > 9.6 µM
Ki [23]: > 8.8 µM
Ki [25]: > 6.4 µM
Compound: Cn1c(C(=O)NC2(c3ccc(C(=O)O)cc3)CC2)c(Nc2cccc(C(F)(F)F)c2)c2ccccc21
